Reference: ChEMBL document CHEMBL1125112, “Antitumor imidazotetrazines. 20. Preparation of the 8-acid derivative of mitozolomide and its utility in the preparation of active antitumor agents” (1990)

Legend:
[1] = tested on: TLX-5; experiment: (§1) In vivo antitumor activity against the TLX5 lymphoma cell line in mouse species CBA/CA after intraperitoneal administration (inoculum cells-2x10E5,sc) at the dose of 40 mg/kg on 5th day; assay type: functional
[2] = tested on: TLX-5; experiment: In vivo antitumor activity against the TLX5 lymphoma cell line in mouse species CBA/CA after intraperitoneal administration (inoculum cells-2x10E5,sc) at the dose of 10 mg/kg; assay type: functional
[3] = tested on: TLX-5; experiment: In vivo antitumor activity against the TLX5 lymphoma cell line in mouse species CBA/CA after intraperitoneal administration (inoculum cells-2x10E5,sc) at the dose of 20 mg/kg; assay type: functional
How it was run: (§2)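 CBA/CA mice were inoculated with 2 × 10^5 TLX5 lymphoma cells. Drug given intraperitoneally in 10% Me2SO in arachis oil, 5 mice per dose, and the experiment lasted 60 days. Survivors at 60 days were recorded. T/C % = mean death day of treated animals / mean death day of control animals.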

[4] = tested on: L1210; experiment: In vivo antitumor activity against the L1210 leukemia cell line in mouse species B6D2F1 after intraperitoneal administration (inoculum cells-10E5,ip) at the dose of 100 mg/kg on 7th day; assay type: functional
[5] = tested on: TLX-5; experiment: In vivo antitumor activity against the TLX5 lymphoma cell line in mouse species CBA/CA after intraperitoneal administration (inoculum cells-2x10E5,sc) at the dose of 10 mg/kg on 5th day; assay type: functional
[6] = tested on: L1210; experiment: In vivo antitumor activity against the L1210 leukemia cell line in mouse species B6D2F1 after intraperitoneal administration (inoculum cells-10E5,ip) at the dose of 200 mg/kg on 7th day; assay type: functional
[7] = tested on: L1210; experiment: In vivo antitumor activity against the L1210 leukemia cell line in mouse species B6D2F1 after intraperitoneal administration (inoculum cells-10E5,ip) at the dose of 50 mg/kg on 7th day; assay type: functional
[8] = tested on: TLX-5; experiment: In vivo antitumor activity against the TLX5 lymphoma cell line in mouse species CBA/CA after intraperitoneal administration (inoculum cells-2x10E5,sc) at the dose of 160 mg/kg; assay type: functional; how it was run: as §2
[9] = tested on: TLX-5; experiment: In vivo antitumor activity against the TLX5 lymphoma cell line in mouse species CBA/CA after intraperitoneal administration (inoculum cells-2x10E5,sc) at the dose of 160 mg/kg on 5th day; assay type: functional
[10] = tested on: L1210; experiment: In vivo antitumor activity against the L1210 leukemia cell line in mouse species B6D2F1 after intraperitoneal administration (inoculum cells-10E5,ip) at the dose of 100 mg/kg; assay type: functional
[11] = tested on: L1210; experiment: In vivo antitumor activity against the L1210 leukemia cell line in mouse species B6D2F1 after intraperitoneal administration (inoculum cells-10E5,ip) at the dose of 200 mg/kg; assay type: functional
[12] = tested on: L1210; experiment: In vivo antitumor activity against the L1210 leukemia cell line in mouse species B6D2F1 after intraperitoneal administration (inoculum cells-10E5,ip) at the dose of 50 mg/kg; assay type: functional
[13] = tested on: TLX-5; experiment: (§3) In vivo antitumor activity against the TLX5 lymphoma cell line in mouse species CBA/CA after intraperitoneal administration (inoculum cells-2x10E5,sc) at the dose of 40 mg/kg; assay type: functional; how it was run: as §2
[14] = tested on: TLX-5; experiment: In vivo antitumor activity against the TLX5 lymphoma cell line in mouse species CBA/CA after intraperitoneal administration (inoculum cells-2x10E5,sc) at the dose of 20 mg/kg on 5th day; assay type: functional
[15] = tested on: TLX-5; experiment: In vivo antitumor activity against the TLX5 lymphoma cell line in mouse species CBA/CA after intraperitoneal administration (inoculum cells-2x10E5,sc) at the dose of 80 mg/kg; assay type: functional; how it was run: as §2
[16] = tested on: TLX-5; experiment: In vivo antitumor activity against the TLX5 lymphoma cell line in mouse species CBA/CA after intraperitoneal administration (inoculum cells-2x10E5,sc) at the dose of 80 mg/kg on 5th day; assay type: functional
[17] = tested on: TLX-5; experiment: In vivo antitumor activity against the TLX5 lymphoma cell line in mouse species CBA/CA after intraperitoneal administration (inoculum cells-2x10E5,ip) at the dose of 160 mg/kg on 5th day; assay type: functional
[18] = tested on: TLX-5; experiment: In vivo antitumor activity against the TLX5 lymphoma cell line in mouse species CBA/CA after intraperitoneal administration (inoculum cells-2x10E5,ip) at the dose of 80 mg/kg; assay type: functional; how it was run: as §2
[19] = tested on: TLX-5; experiment: In vivo antitumor activity against the TLX5 lymphoma cell line in mouse species CBA/CA after intraperitoneal administration (inoculum cells-2x10E5,ip) at the dose of 320 mg/kg on 5th day; assay type: functional
[20] = tested on: TLX-5; experiment: In vivo antitumor activity against the TLX5 lymphoma cell line in mouse species CBA/CA after intraperitoneal administration (inoculum cells-2x10E5,sc) at the dose of 160 mg/kg
[21] = tested on: TLX-5; experiment: In vivo antitumor activity against the TLX5 lymphoma cell line in mouse species CBA/CA after intraperitoneal administration (inoculum cells-2x10E5,ip) at the dose of 80 mg/kg on 5th day; assay type: functional
[22] = tested on: L1210; experiment: In vivo antitumor activity against the L1210 leukemia cell line in mouse species B6D2F1 after peroral administration (inoculum cells-10E5,iv) at the dose of 100 mg/kg on 7th day; assay type: functional; settings: route oral
How it was run: (§4)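 B6D2F1 mice were inoculated with 10^5 L1210 leukemia cells, ip or iv as the line states. Compound was given orally as a suspension in 1% (carboxymethyl)cellulose in water, dosed on day 1 or 3, over 28–39 days. T/C% = mean death day of treated/mean death day of controls. Survivors to the end were counted in groups of 7–8.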

[23] = tested on: L1210; experiment: In vivo antitumor activity against the L1210 leukemia cell line in mouse species B6D2F1 after peroral administration (inoculum cells-10E5,iv) at the dose of 50 mg/kg on 7th day; assay type: functional; settings: route oral; how it was run: as §4
[24] = tested on: L1210; experiment: In vivo antitumor activity against the L1210 leukemia cell line in mouse species B6D2F1 after peroral administration (inoculum cells-10E5,iv) at the dose of 100 mg/kg; assay type: functional; settings: route oral
[25] = tested on: L1210; experiment: In vivo antitumor activity against the L1210 leukemia cell line in mouse species B6D2F1 after peroral administration (inoculum cells-10E5,iv) at the dose of 200 mg/kg; assay type: functional; settings: route oral
[26] = tested on: TLX-5; experiment: as §1; assay type: functional; how it was run: as §2; remark: listed apart in the source
[27] = tested on: TLX-5; experiment: In vivo antitumor activity against the TLX5 lymphoma cell line in mouse species CBA/CA after intraperitoneal administration (inoculum cells-2x10E5,sc) at the dose of 320 mg/kg on 5th day; assay type: functional
[28] = tested on: L1210; experiment: In vivo antitumor activity against the L1210 leukemia cell line in mouse species B6D2F1 after peroral administration (inoculum cells-10E5,iv) at the dose of 50 mg/kg; assay type: functional; settings: route oral
[29] = tested on: TLX-5; experiment: as §3; assay type: functional; remark: listed apart in the source
How it was run: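 CBA/CA mice were implanted sc with 2 × 10^5 TLX5 lymphoma cells. Compound was given ip on day 3 in 10% Me2SO in arachis oil, over 60 days, in groups of 5. T/C% = mean death day of treated/mean death day of controls. Survivors to day 60 were counted.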

[30] = tested on: L1210; experiment: In vivo antitumor activity against the L1210 leukemia cell line in mouse species B6D2F1 after peroral administration (inoculum cells-10E5,iv) at the dose of 200 mg/kg on 7th day; assay type: functional; settings: route oral; how it was run: as §4

## CCOC(=O)c1ncn2c(=O)n(CCCl)nnc12
[1]
  Survivors: 0
[2]
  T/C: 89%
[3]
  T/C: 98%
[4]
  Survivors: 0
[5]
  Survivors: 0
[6]
  Survivors: 0
[7]
  Survivors: 0
[8]
  T/C: 113%
[9]
  Survivors: 0
[10]
  T/C: 120%
[11]
  T/C: 137%
[12]
  T/C: 113%
[13]
  T/C: 104%
[14]
  Survivors: 0
[15]
  T/C: 91%
[16]
  Survivors: 0

## O=C(NNc1ccccc1)c1ncn2c(=O)n(CCCl)nnc12
[17]
  Survivors: 0
[18]
  T/C: 107%
[19]
  Survivors: 0
[20]
  T/C: 169%
[21]
  Survivors: 0

## CONC(=O)c1ncn2c(=O)n(CCCl)nnc12
[3]
  T/C: 103%
[22]
  Survivors: 0
[23]
  Survivors: 0
[24]
  T/C: 179%
[25]
  T/C: 205%
[26]
  T/C: 116%
[8]
  T/C: >325%
[9]
  Survivors: 3
[27]
  Survivors: 0
[28]
  T/C: 117%
[14]
  Survivors: 0
[15]
  T/C: 185%
[29]
  Survivors: 0
[16]
  Survivors: 0
[30]
  Survivors: 0
